The results in this text go back to ChEMBL document CHEMBL3259704, “Second generation steroidal 4-aminoquinolines are potent, dual-target inhibitors of the botulinum neurotoxin serotype A metalloprotease and P. falciparum malaria” (J Med Chem, 2014).

Data set [1] has as its target Botulinum neurotoxin type A (Clostridium botulinum) (UniProt P0DPI0). In words: Inhibition of Clostridium botulinum recombinant BoNT/A light chain using N-terminal acetylated, C-terminal aminated SNAP-25 (187-203) as substrate at 20 uM by reverse-phase HPLC analysis. The essentials:
(§1)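 Recombinant BoNT/A LC with SNAP-25 187–203 peptide substrate in 40 mM HEPES–0.05% Tween, pH 7.3, with 0.5 mg/mL BSA and 50 μM excess Zn, at 37 °C. Quenched with TFA; reverse-phase HPLC product/substrate peak areas give percent inhibition, run in duplicate.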

Data set [2] deals with Botulinum neurotoxin type A (Clostridium botulinum, UniProt P0DPI0). In words: Inhibition of Clostridium botulinum recombinant BoNT/A light chain using N-terminal acetylated, C-terminal aminated SNAP-25 (187-203) as substrate by reverse-phase HPLC analysis. The essentials:
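Same HPLC LC cleavage assay (pH 7.3 HEPES/Tween, BSA, excess Zn, 37 °C). […] Ki comes from velocity versus substrate at several inhibitor levels, globally fit to a competitive model.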

Data set [3] addresses Botulinum neurotoxin type A (Clostridium botulinum) (UniProt P0DPI0). In words: Inhibition of Clostridium botulinum BoNT/A-mediated SNAP-25 cleavage in chicken embryo neurons assessed as intact SNAP-25 level at […] preincubated for 45 mins followed by co-incubation with BoNT/A for 3.5 hrs by western blot analysis. On the set-up: scale not given: the % may be the effect or the level left. Background: Immunoblotting shows a protein as a band on a membrane.

Data set [4] has the same target. In words: Inhibition of Clostridium botulinum BoNT/A-mediated SNAP-25 cleavage in chicken embryo neurons assessed as intact SNAP-25 level at […] preincubated for 45 mins followed by co-incubation with BoNT/A for 3.5 hrs by western blot analysis in presence of 5 uL of 100 nM antibiotic bafilomycin. Also on record: scale not given: the % may be the effect or the level left.

For data set [5] the target is unchanged. In words: Inhibition of Clostridium botulinum BoNT/A-mediated SNAP-25 cleavage in chicken embryo neurons assessed as intact SNAP-25 level at […] preincubated for 45 mins followed by co-incubation with BoNT/A for 3.5 hrs by western blot analysis in presence of 25 uL of 100 nM antibiotic bafilomycin. Also on record: scale not given: the % may be the effect or the level left.

For data set [6], the system named is Plasmodium falciparum. In words: Antimalarial activity against CQ-resistant, MFQ-susceptible Plasmodium falciparum W2 clone Indochina 1 isolate assessed as inhibition of parasite proliferation by MSF assay. Format: functional, organism-based. The essentials: (§2)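 SYBR Green I fluorescence (MSF) microtiter drug-sensitivity assay: malarial DNA content is the measure of in vitro parasite proliferation. Resistance index is the IC90 ratio of the resistant strain to D6.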

Data set [7] relates to Plasmodium falciparum. In words: Antimalarial activity against CQ, MFQ-susceptible Plasmodium falciparum D6 clone Sierra 1/UNC isolate assessed as inhibition of parasite proliferation by MSF assay. Format: functional, organism-based. The essentials:
as §2

The subject of data set [8] is Plasmodium falciparum. In words: Antimalarial activity against CQ, MFQ-resistant Plasmodium falciparum TM91C235 clone Southeast asian isolate assessed as inhibition of parasite proliferation by MSF assay. Format: functional, organism-based. An outline of the steps: as §2
For data set [9], the system named is Plasmodium falciparum. In words: Resistance index, ratio of IC90 for CQ, MFQ-resistant Plasmodium falciparum TM91C235 clone Southeast asian isolate to IC90 for CQ, MFQ-susceptible Plasmodium falciparum D6 clone Sierra 1/UNC isolate. It is filed as functional. An outline of the steps: as §2
The test system of data set [10] is Plasmodium falciparum. In words: Resistance index, ratio of IC90 for CQ-resistant, MFQ-susceptible Plasmodium falciparum W2 clone Indochina 1 isolate to IC90 for CQ, MFQ-susceptible Plasmodium falciparum D6 clone Sierra 1/UNC isolate. It is filed as functional. An outline of the steps:
as §2

The next data set has as its system HepG2. In words: Cytotoxicity against human HepG2 cells assessed as cell viability after 48 hrs by MTT assay. It is filed as cell-based. Conditions: HepG2, 48 h.
The nature of data set [11]: Selectivity index, ratio of IC50 for human HepG2 cells to IC50 for CQ-resistant, MFQ-susceptible Plasmodium falciparum W2 clone Indochina 1 isolate. Format: toxicity, cell-based. Conditions: read-out: Ratio IC50.
Data set [12] in a line: Selectivity index, ratio of IC50 for human HepG2 cells to IC50 for CQ, MFQ-susceptible Plasmodium falciparum D6 clone Sierra 1/UNC isolate. It is filed as toxicity, cell-based. Conditions: read-out: Ratio IC50.
Data set [13] can be described thus: Selectivity index, ratio of IC50 for human HepG2 cells to IC50 for CQ, MFQ-resistant Plasmodium falciparum TM91C235 clone Southeast asian isolate. It is filed as toxicity, cell-based. Conditions: read-out: Ratio IC50.
A further data set concerns PBMC. In words: Cytotoxicity against human PBMC assessed as inhibition of cell survival after 72 hrs. It is filed as cell-based. An outline of the steps:
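PBMC from heparinized healthy-donor blood (Histopaque) in RPMI-1640 with 10% FCS and PHA stimulation, 200 000 cells/well, with compounds in DMSO, 72 h at 37 °C, 6% CO2.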

Data set [14] can be described thus: Half life in human liver microsomes. It is filed as ADME. Conditions: liver microsomes. (In general: Liver microsomes are a subcellular fraction often used to study metabolism.)
Data set [15] is described as follows: Half life in mouse liver microsomes. Conditions: liver microsomes. It is filed as ADME.
The subject of the next data set is Plasmodium berghei. In words: Antimalarial activity against Plasmodium berghei infected in ICR mouse assessed as host survival at 40 to 160 mg/kg/day, po administered on day 3, 4 and 5 post-infection measured on day 13 after infection. Format: functional, organism-based.
The next data set relates to Mus musculus. In words: Toxicity in ICR mouse infected with Plasmodium berghei assessed as tissue damage at 40 to 160 mg/kg/day, po administered on day 3, 4 and 5 post-infection. Format: organism-based. Also on record: route oral. Conditions: in vivo.
Data set [16] deals with Botulinum neurotoxin type A (Clostridium botulinum) (UniProt P0DPI0). In words: Inhibition of Clostridium botulinum recombinant BoNT/A light chain using N-terminal acetylated, C-terminal aminated SNAP-25 (187-203) as substrate at 10 uM by reverse-phase HPLC analysis. The essentials:
as §1

Data set [17] has as its system Plasmodium falciparum. In words: Resistance index, ratio of IC50 for CQ, MFQ-resistant Plasmodium falciparum TM91C235 clone Southeast asian isolate to IC50 for CQ, MFQ-susceptible Plasmodium falciparum D6 clone Sierra 1/UNC isolate. It is filed as functional.
The test system of data set [18] is Plasmodium falciparum. In words: Resistance index, ratio of IC50 for CQ-resistant, MFQ-susceptible Plasmodium falciparum W2 clone Indochina 1 isolate to IC50 for CQ, MFQ-susceptible Plasmodium falciparum D6 clone Sierra 1/UNC isolate. It is filed as functional.

Activity calls are given as the source filed them. No cut-off for these calls is given here.

Sequence of Botulinum neurotoxin type A (Clostridium botulinum) (P0DPI0 2-448 limits assumed): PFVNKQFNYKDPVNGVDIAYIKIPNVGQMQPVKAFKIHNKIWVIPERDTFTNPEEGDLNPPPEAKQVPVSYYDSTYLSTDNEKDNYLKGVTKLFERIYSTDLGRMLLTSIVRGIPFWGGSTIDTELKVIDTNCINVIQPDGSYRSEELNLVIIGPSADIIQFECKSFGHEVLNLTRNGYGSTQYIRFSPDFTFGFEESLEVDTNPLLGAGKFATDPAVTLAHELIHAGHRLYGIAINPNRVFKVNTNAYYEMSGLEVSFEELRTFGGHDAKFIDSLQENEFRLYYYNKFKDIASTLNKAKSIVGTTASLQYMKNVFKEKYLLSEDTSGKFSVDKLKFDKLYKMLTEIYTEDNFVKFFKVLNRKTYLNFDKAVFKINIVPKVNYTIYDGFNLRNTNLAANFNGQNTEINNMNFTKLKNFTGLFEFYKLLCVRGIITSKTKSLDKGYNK
Sequence of Botulinum neurotoxin type A (P0DPI0 2-448 limits assumed): as above

With `CC(=O)O[C@H]1C[C@H]2[C@@H]([C@H](OC(C)=O)C[C@@H]3C[C@H](N)CC[C@@]32C)[C@@H]2CC[C@H]([C@H](C)CCCNCCNc3ccnc4cc(Cl)ccc34)[C@@]12C`, the inhibition (as a rule, the percentage by which the read-out fell short of the control) in data set [1] is 89.3%. Also, the IC50 (in general, the midpoint of a concentration-inhibition curve) in data set [2] is 810 nM; with Plasmodium falciparum [6], 161 nM; in the data set on Plasmodium falciparum [8], 147 nM; with HepG2 it was 5610 nM; in the data set on PBMC, 7880 nM. Moreover, the inhibition constant Ki (commonly a measure of affinity in units of concentration, obtained from inhibition or displacement) in data set [2] was 3220 nM. For the same compound, the Activity in data set [3] was 77%; in data set [4] it was 88%; in [5], 81%. Moreover, the 90% effect concentration (IC90) (usually the point of the concentration-response curve where the effect stands at 90%) with Plasmodium falciparum [6] was found to be 235 nM; in the data set with Plasmodium falciparum [7] it was 176 nM; with Plasmodium falciparum [8] it was 220 nM. Besides, the Ratio with Plasmodium falciparum [9] was 1.25; in the data set on Plasmodium falciparum [10], 1.33. Moreover, the selectivity ratio worked out at 35 in data set [11], 39 in data set [12] and 38 in [13].
For the compound `CC(=O)O[C@H]1C[C@H]2[C@@H]([C@H](OC(C)=O)C[C@@H]3C[C@H](N)CC[C@@]32C)[C@@H]2CC[C@H]([C@H](C)CCCN(C)CCNc3ccnc4cc(Cl)ccc34)[C@@]12C`, the inhibition in data set [1] amounted to 89.5%. In addition, the IC50 in data set [2] came out at 1140 nM; in the data set on Plasmodium falciparum [6], 2.88 nM; with Plasmodium falciparum [7], 3.6 nM; in the data set with Plasmodium falciparum [8] it was 6.18 nM; with HepG2, 14400 nM; in the data set with PBMC, 2590 nM. Besides, the concentration for an effect of 90% (IC90) in the data set with Plasmodium falciparum [6] worked out at 3.74 nM; in the data set with Plasmodium falciparum [7], 4.46 nM; in the data set on Plasmodium falciparum [8], 9.2 nM. For the same compound, the Ratio in the data set with Plasmodium falciparum [9] worked out at 2.06; with Plasmodium falciparum [10], 0.84. Also, the selectivity ratio in data set [11] was 4990; in data set [12], 4000; in data set [13], 2330. The half-life in data set [14] and in [15] was 1 h throughout. Besides, the outcome in the data set on Plasmodium berghei was inactive. Besides, the Activity result with Mus musculus is “Non-toxic”.
Take `CC(=O)O[C@H]1C[C@H]2[C@@H]([C@H](OC(C)=O)C[C@@H]3CC(NCCNc4ccnc5cc(Cl)ccc45)CC[C@@]32C)[C@@H]2CC[C@H]([C@H](C)CCCNCCNc3ccnc4cc(Cl)ccc34)[C@@]12C` (some centres not stated): the inhibition in data set [1] came to 96.5%. The Ki in data set [2] turned out to be 341 nM. For the same compound, the inhibition result in [16] is “Active”. Further, the IC50 was 98.2 nM in the data set with Plasmodium falciparum [6]; 120 nM in the data set on Plasmodium falciparum [7]; 124 nM with Plasmodium falciparum [8]; 3770 nM with HepG2; 302 nM with PBMC. Moreover, the selectivity ratio in data set [11] turned out to be 38; in [12] it was 32; in data set [13], 30.
For `CC(=O)O[C@H]1C[C@H]2[C@@H]([C@H](OC(C)=O)C[C@@H]3CC(NCCCNc4ccnc5cc(Cl)ccc45)CC[C@@]32C)[C@@H]2CC[C@H]([C@H](C)CCCNCCCNc3ccnc4cc(Cl)ccc34)[C@@]12C` (mixture of isomers), the inhibition in data set [1] was determined as 97.2%. In addition, the Ki in data set [2] is 171 nM. Further, the inhibition result in data set [16] is “Active”. In addition, the IC50 in the data set with Plasmodium falciparum [6] came out at 108 nM; in the data set on Plasmodium falciparum [7] it was 143 nM; in the data set with Plasmodium falciparum [8] it was 195 nM; with HepG2 it was 4680 nM. Besides, the selectivity ratio worked out at 43 in data set [11], 32 in data set [12] and 24 in data set [13].
For `CC(=O)O[C@H]1C[C@H]2[C@@H]([C@H](OC(C)=O)C[C@@H]3C[C@H](N(C)C)CC[C@@]32C)[C@@H]2CC[C@H]([C@H](C)CCCNCCNc3ccnc4cc(Cl)ccc34)[C@@]12C`, the inhibition in data set [1] came out at 93.5%. The half-inhibitory concentration (IC50) in data set [2] came out at 1020 nM; in the data set on Plasmodium falciparum [6], 19.7 nM; in the data set with Plasmodium falciparum [7] it was 42.3 nM; in the data set with Plasmodium falciparum [8], 32.4 nM; in the data set on HepG2, 14100 nM. The selectivity ratio in [11] came to 714; in data set [12], 333; in data set [13], 435. Besides, the half-life in data set [14] and in data set [15] was 1 h each time. Further, the “Ratio IC50” value turned out to be 0.77 with Plasmodium falciparum [17] and 47 with Plasmodium falciparum [18].
With `CC(=O)O[C@H]1C[C@H]2[C@@H]([C@H](OC(C)=O)C[C@@H]3C[C@H](N(C)C)CC[C@@]32C)[C@@H]2CC[C@H]([C@H](C)CCCN(C)CCCNc3ccnc4cc(Cl)ccc34)[C@@]12C`, the inhibition in [1] came out at 86.9%. Moreover, the half-inhibitory concentration (IC50) in data set [2] came out at 1290 nM; with Plasmodium falciparum [6] it was 57 nM; in the data set on Plasmodium falciparum [7], 152 nM; in the data set on Plasmodium falciparum [8], 74.6 nM; in the data set with HepG2, 5280 nM. Further, the figures for the selectivity ratio in data set [11], in data set [12] and in data set [13] were 93, 35 and 71, respectively. The half-life in data set [14] and in [15] was 1 h in each case.
